PME-1 primary: blocks human protein phosphatase methylesterase 1; Q9Y570; recombinant PME-1, FP-Rh probe fluorescence polarization; inhibition, % at 5.9 µM; 320,000 compounds, 0.53% hits; AID 2130;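 active = inhibition above the campaign mean of all compounds plus 3 SD, cut at about 26% in these data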;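 note: competitive labeling of PME-1 active site by serine hydrolase directed probe; 0% = PME-1 with DMSO and 100% = wells lacking PME-1 enzyme; inhibitors block probe labeling so polarization falls and inhibition rises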
PAD4 inh: PAD4 (human) enzyme inhibition | inhibition, % at 6.36 µM | 330,000 compounds, 0.41% hits | AID 485272 | Q9UM07 | recombinant PAD4, RCA probe fluorescence polarization;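 active = percent inhibition above a cutoff equal to the mean of all tested compounds plus 3 SD, cut at about 15% in these data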;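 note: 0% = PAD4 with RCA probe and DMSO and 100% = probe without PAD4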
LYPLA1 inh: LYPLA1 (human) inhibition in PME1 counter-screen | O75608 | recombinant LYPLA1, FP-Rh probe fluorescence polarization | inhibition, % at 5.9 µM | 320,000 compounds, 0.16% hits | AID 2174;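 active = inhibition above the mean of all tested compounds plus 3 SD, set per campaign, cut at about 14% in these data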;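 note: inhibitors block serine hydrolase probe labeling of LYPLA1 so polarization falls; 0% = enzyme with DMSO and 100% = wells lacking LYPLA1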
Target sequence (O75608 whole entry, looked up): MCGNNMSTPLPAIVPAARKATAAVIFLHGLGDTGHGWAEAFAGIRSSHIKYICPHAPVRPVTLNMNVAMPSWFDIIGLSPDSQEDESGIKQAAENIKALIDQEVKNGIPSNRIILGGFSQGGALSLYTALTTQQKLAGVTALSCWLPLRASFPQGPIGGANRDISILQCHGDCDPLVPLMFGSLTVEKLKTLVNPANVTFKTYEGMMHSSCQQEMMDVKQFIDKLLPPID
LYPLA2 counter: counter-screen for PME1 inhibitors: inhibitors of human LYPLA2 | O95372 | recombinant LYPLA2, FP-Rh probe fluorescence polarization | inhibition, % at 5.9 µM | 320,000 compounds, 0.38% hits | AID 2177;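 active = inhibition above the screen-wide mean plus 3 SD, limit set per campaign, cut at about 26% in these data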;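 note: 0% = LYPLA2 with DMSO and 100% = wells lacking LYPLA2 enzyme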
Target sequence (O95372 whole entry, looked up): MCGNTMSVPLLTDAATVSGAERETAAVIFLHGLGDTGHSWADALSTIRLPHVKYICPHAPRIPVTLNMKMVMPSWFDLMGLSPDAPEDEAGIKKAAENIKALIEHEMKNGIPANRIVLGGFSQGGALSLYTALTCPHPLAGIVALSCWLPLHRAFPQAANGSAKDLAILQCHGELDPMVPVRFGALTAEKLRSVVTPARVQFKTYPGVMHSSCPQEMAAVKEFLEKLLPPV
RBBP9 inhibitor: inhibitors of human serine hydrolase RBBP9. O75884. recombinant RBBP9, FP-Rh probe fluorescence polarization. inhibition, % at 7.94 µM. 220,000 compounds, 0.2% hits. AID 1515;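 active = inhibition above the campaign mean of all tested compounds plus 3 SD, cut at about 14% in these data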;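 note: plate controls were DMSO wells with RBBP9 for no effect and wells lacking RBBP9 protein for full effect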
Target sequence (O75884 whole entry, looked up): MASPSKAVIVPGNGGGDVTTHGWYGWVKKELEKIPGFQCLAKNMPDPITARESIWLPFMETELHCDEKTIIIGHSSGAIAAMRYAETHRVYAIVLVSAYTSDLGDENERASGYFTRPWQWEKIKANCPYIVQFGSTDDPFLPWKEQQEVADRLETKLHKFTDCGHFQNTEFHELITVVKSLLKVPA
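Test system: recombinant human RBBP9; Timing: 30 min then 45 min, 25 °C; Detection: fluorescence polarization; Control set: RBBP9 with DMSO as uninhibited control, no-protein wells as full inhibition; Compound dosing: one concentration, 7.94 µM nominal, 0.794% DMSO; Probe or stimulus: FP-Rh activity-based probe, 375 nM before mixing.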
Fam108B counter: blocks mouse Fam108B hydrolase in RBBP9 counter-screen | recombinant Fam108B, FP-Rh probe fluorescence polarization | inhibition, % at 9.51 µM | 300,000 compounds, 0.33% hits;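 active = inhibition above the screen mean inhibition plus 3 SD, computed separately per campaign, cut at about 18% in these data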;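 note: inhibitors lower polarization as less probe binds the enzyme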
An asterisk follows results filed as active. Hits are enriched below; roughly 1.3% of the tested compounds scored in any of these assays.

`O=S(=O)(c1ccccc1Cl)N1CCC(Cc2ccccc2)CC1` gave PME-1 primary -3.7, PAD4 inh -0.7, LYPLA1 inh -1.0, LYPLA2 counter 0.6 and Fam108B counter -5.1.
`O=c1[nH]n2c(=O)c3c([nH]c2c1N=Nc1cccc(Cl)c1)CCCC3` gave PME-1 primary 58.1*, PAD4 inh -2.6, LYPLA1 inh 11.9, LYPLA2 counter -0.7, RBBP9 inhibitor -1.8 and Fam108B counter 9.0.
C(=N\Nc1nc2ccccc2[nH]1)/c1cccc2nccnc12 was read as PME-1 primary 10.6, PAD4 inh 2.5, LYPLA1 inh 5.6, LYPLA2 counter -1.3, RBBP9 inhibitor -2.9 and Fam108B counter 0.7.
O=C(/C(=N/N=C/c1ccc(O)c(O)c1)c1ccccc1)c1ccccc1 was read as PME-1 primary 30.1*, PAD4 inh -2.0, LYPLA1 inh -17.7, LYPLA2 counter -19.9, RBBP9 inhibitor -17.9 and Fam108B counter 22.0*.
For Cc1ccc(C(=O)COC(=O)c2ccc(-c3cnc4ccccc4n3)cc2)cc1C the results were PME-1 primary -3.6, PAD4 inh -0.8, LYPLA1 inh 2.3, LYPLA2 counter -1.5, RBBP9 inhibitor -8.2 and Fam108B counter -6.1.
COc1ccccc1NC(=O)CCC(=O)Nc1nnc(C(F)(F)F)s1 was read as PME-1 primary 88.5*, PAD4 inh 1.7, LYPLA1 inh 1.7, LYPLA2 counter 0.3, RBBP9 inhibitor 2.9 and Fam108B counter 0.0.
`Cc1cc(OC(C)C(=O)NCc2ccncc2)c2c(C)c(C)c(=O)oc2c1` (stereo not drawn) gave PME-1 primary 1.5, PAD4 inh -5.4, LYPLA1 inh 1.8, LYPLA2 counter 5.3 and Fam108B counter -3.6.
Screening COc1ccc(Nc2cnn(-c3nc4ccccc4s3)c(=O)c2Cl)cc1 returned PME-1 primary 29.1*, PAD4 inh -2.6, LYPLA1 inh -2.8, LYPLA2 counter 11.4, RBBP9 inhibitor -4.9 and Fam108B counter 1.6.
`COc1ccc(C(=O)N[C@H](C(=O)NCCc2ccc3c(c2)OCCO3)C(C)C)cc1` gave PAD4 inh -1.2.
For Brc1ccc(C=Nc2ccc(Nc3ccccc3)cc2)s1 the results were PME-1 primary -1.4, PAD4 inh 24.3*, LYPLA1 inh 0.6, LYPLA2 counter 3.8, RBBP9 inhibitor -3.1 and Fam108B counter 3.2.
Cc1ccccc1OCC(=O)NC(=S)Nc1cccc2cc(O)ccc12 was read as PME-1 primary 28.4*, PAD4 inh -4.0, LYPLA1 inh -7.9, LYPLA2 counter -8.1 and Fam108B counter -0.6.
Screening CCOc1ccc(NC(=O)CSc2nnc(C3CC3)n2C)cc1S(=O)(=O)N1CCCCC1 returned PME-1 primary 2.4, PAD4 inh -5.8, LYPLA1 inh 0.9 and LYPLA2 counter 1.8.
COc1ccc(CCn2c(C)cc(C(=O)COC(=O)c3cnc(C)cn3)c2C)cc1 was read as PME-1 primary 7.7, PAD4 inh -4.4, LYPLA1 inh 1.1, LYPLA2 counter 14.6 and Fam108B counter 1.2.
For O=C(O)c1cccc(N2C(=O)c3cc([N+](=O)[O-])cc4cc([N+](=O)[O-])cc(c34)C2=O)c1 the results were PME-1 primary 8.2, PAD4 inh 41.7*, LYPLA1 inh -0.9, LYPLA2 counter 3.0 and Fam108B counter 15.1.
Screening Cc1ccc(S(=O)(=O)CCC(=O)NCCN2C(=O)S/C(=C\c3ccccc3)C2=O)cc1 returned PME-1 primary 35.1*, PAD4 inh -0.9, LYPLA1 inh 1.0, LYPLA2 counter 0.2, RBBP9 inhibitor -4.3 and Fam108B counter -3.4.
Screening Nc1nc(NCCc2ccccc2)nc(NCCO)c1[N+](=O)[O-] returned PME-1 primary -4.9, PAD4 inh -0.5, LYPLA1 inh -3.6, LYPLA2 counter 5.9 and Fam108B counter -3.7.
`CCOc1cc(CNc2ccc(O)cc2)ccc1OCc1ccc(Cl)cc1Cl` gave PME-1 primary 28.7*, PAD4 inh 30.4*, LYPLA1 inh 4.8, LYPLA2 counter 13.9, RBBP9 inhibitor 12.2 and Fam108B counter 15.7.
For CC(C)=NNc1nc2sc3c(c2c(=O)[nH]1)CC(C)(C)OC3 the results were PME-1 primary 36.3*, PAD4 inh -4.0, LYPLA1 inh -0.2, LYPLA2 counter 6.0, RBBP9 inhibitor -1.6 and Fam108B counter -3.8.
`O=C(Oc1ccc(-c2cnc3ccccc3n2)cc1)c1cc([N+](=O)[O-])ccc1Cl` gave PME-1 primary 3.9, PAD4 inh 5.1, LYPLA1 inh 4.2, LYPLA2 counter 3.9, RBBP9 inhibitor -0.4 and Fam108B counter -0.8.
`O=S(=O)(c1ccc(NC(=S)N2CCN(c3ccc(O)cc3)CC2)cc1)N1CCOCC1` gave PME-1 primary 2.2, PAD4 inh -1.6, LYPLA1 inh 1.3, LYPLA2 counter 35.4*, RBBP9 inhibitor -4.3 and Fam108B counter 2.2.
Screening CC(C)(C)C(=O)C1=C(O)C(=O)N(Cc2ccccc2)C1c1ccccc1Cl (stereo not drawn) returned PME-1 primary -4.8, PAD4 inh -2.8, LYPLA1 inh -0.1, LYPLA2 counter 6.1 and Fam108B counter 3.2.
Screening N#CCC(=O)Nc1ccc(C(=O)OCC(=O)Nc2ccccc2Sc2ccccc2)cc1 returned PME-1 primary 34.2*, PAD4 inh -2.3, LYPLA1 inh -13.4, LYPLA2 counter 2.1, RBBP9 inhibitor -8.7 and Fam108B counter 5.8.
O=C(Nc1ccc(Br)c2ccccc12)c1ccc2ccccc2c1O was read as PME-1 primary 26.0, PAD4 inh -0.4, LYPLA1 inh -5.5, LYPLA2 counter 8.6, RBBP9 inhibitor 7.4 and Fam108B counter 38.5*.
`COc1ccc(N2C(=O)[C@@H]3[C@H](C2=O)[C@H]2c4ccccc4C=CN2[C@@H]3C(=O)Nc2ccccc2)cc1` gave PME-1 primary 13.3, PAD4 inh -2.8, LYPLA1 inh 1.1, LYPLA2 counter 6.8, RBBP9 inhibitor 1.4 and Fam108B counter 24.6*.
Screening Cc1ccc(-n2c3nc(=O)[nH]c(=O)c-3cc3cc([N+](=O)[O-])ccc32)cc1 returned PME-1 primary 62.9*, PAD4 inh -0.5, LYPLA1 inh 3.6, LYPLA2 counter 2.5, RBBP9 inhibitor 0.1 and Fam108B counter 15.3.
`COc1ccc(OC)c(Nc2nnc(C)c(=O)[nH]2)c1` gave PME-1 primary 0.0, PAD4 inh 0.5, LYPLA1 inh -2.6, LYPLA2 counter 2.8, RBBP9 inhibitor -1.8 and Fam108B counter -2.5.
Cc1cccc(NC(=O)CN2C(=O)COc3ccc(Cl)cc32)c1 was read as PME-1 primary -1.6, PAD4 inh 2.7, LYPLA1 inh -1.9, LYPLA2 counter 40.0* and Fam108B counter 0.0.

From PubChem BioAssay
